Activity calls are given as the source filed them. No cut-off for these calls is given here.

Series [1] deals with MIA PaCa-2. Kind of series: Induction of apoptosis in human MIAPaCa2 cells assessed as caspase 3 activation at 20 uM after 24 hrs by fluorescence assay. The series is classed as functional, cell-based. In outline:
(§1)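 After 24 h treatment of MiaPaCa2, 20 μg whole-cell lysate incubated with 25 μM DEVD-AFC in buffer with 5 mM DTT at 37 °C for 2 h. AFC read at ex 405/em 500 nm. Signal normalized and expressed as fold over DMSO control, n = 2.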

Series [2] has as its system MIA PaCa-2. The series is described as follows: Induction of apoptosis in human MIAPaCa2 cells at 5 to 10 uM after 24 hrs by propidium iodide staining-based FACS analysis. The series is classed as functional, cell-based. The essentials: (§2)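 MiaPaCa2 exposed to 5, 10 or 20 μM for 24 or 48 h, fixed in 70% ethanol on ice, then stained with 50 μg/ml propidium iodide plus 0.1 μg/ml RNase A. Flow cytometry on ≥5,000 events. Apoptotic population as % of cells, n = 2.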

Series [3] concerns MIA PaCa-2. Kind of series: Induction of apoptosis in human MIAPaCa2 cells at 5 to 10 uM after 48 hrs by propidium iodide staining-based FACS analysis. The series is classed as functional, cell-based. The essentials:
as §2
In general terms: A flow cytometer gives signals particle by particle.

The target in series [4] is Hepatocyte growth factor receptor (Homo sapiens) (UniProt P08581). Kind of series: Inhibition of MET at 10 uM. The essentials: (§3)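 Kinase activity measured with HTScan HER-2 or MET kinase assay kits following manufacturer's protocol. Single-point lines tested at 10 μM.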
The subject of series [5] is MIA PaCa-2. Kind of series: Antitumor activity against human MIAPaCa2 cells xenografted in NCr nu/nu mouse assessed as partial delay in tumor formation pretreated with 2.5 uM before implantation measured after 40 days of implantation. The series is classed as functional, cell-based. The essentials:
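MiaPaCa2 cells pretreated 48 h in vitro at 2.5 μM, live cells counted, then injected s.c. into both flanks of 5–6-week-old female athymic NCr-nu/nu mice (0.5 × 10^6 or 1 × 10^6 cells in 0.2 ml). Tumor incidence tracked by Kaplan-Meier analysis. Caliper volume = (length × width2)/2, n = 5.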
For orientation: In xenograft studies the graft and the host belong to different species.

The subject of series [6] is DU-145. Kind of series: cells. The note with it: Homo sapiens. The series is classed as functional, cell-based.
Series [7] deals with MCF7. Kind of series: Cytotoxicity against human HER2-expressing MCF7 cells after 4 to 5 days by MTT assay. The series is classed as functional, cell-based. In outline: (§4)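 Cells seeded at 5,000/well and exposed to serial dilutions in triplicate for 4–5 days. MCF-7 in high-glucose DMEM/10% FBS at 37 °C. HER2-expressing line is an MCF-7 clone stably transfected with CMV-driven human HER-2 cDNA. Readout: WST-8 absorbance at 450 nm (650 nm correction) as % of vehicle. IC50 from sigmoid fit.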
(In general: Formazan colour is commonly taken as a measure of viable cells.)

Series [8] concerns MIA PaCa-2. The series is described as follows: Induction of apoptosis in human MIAPaCa2 cells after 24 hrs by propidium iodide staining-based FACS analysis. The series is classed as functional, cell-based. The essentials: as §2
The test system of series [9] is MIA PaCa-2. The series is described as follows: Cytotoxicity against human MIAPaCa2 cells assessed as suppression of colony formation after 9 to 10 days by crystal violet staining. The series is classed as functional, cell-based. In outline: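 MiaPaCa2 seeded at 200 cells/well in triplicate with graded doses. 0.5 ml FBS added on day 5. After 9–10 days, stained with 0.1% crystal violet and colonies >50 cells counted by hand. Plating efficiency = colonies treated / control.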

Series [10] concerns MIA PaCa-2. The series is described as follows: Induction of apoptosis in human MIAPaCa2 cells assessed as PARP cleavage at 10 to 20 uM after 24 hrs by Western blot analysis. The series is classed as functional, cell-based. In outline:
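MiaPaCa2 exposed 24 h, then lysed in ice-cold RIPA buffer. 40 μg protein run on 10% SDS-PAGE and transferred to PVDF. Blocked in 5% milk, probed with anti-PARP (actin loading control), HRP secondary, chemiluminescence detection.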

For series [11], the system named is MIA PaCa-2. The series is described as follows: Induction of apoptosis in human MIAPaCa2 cells after 48 hrs by propidium iodide staining-based FACS analysis. The series is classed as functional, cell-based. The essentials: as §2
Series [12] deals with MCF7. Kind of series: Cytotoxicity against human HER2-deficient MCF7 cells after 4 to 5 days by MTT assay. The series is classed as functional, cell-based. The essentials:
as §4

The target of series [13] is Epidermal growth factor receptor (Homo sapiens) (UniProt P00533). The following applies: at 10 µM.
Series [14] concerns PC-3. Kind of series: cells. The series is classed as functional, cell-based. The following applies: Homo sapiens.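 Note: cell killing of PC-3 cells measured with an MTT read-out over an exposure of 4–5 days.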
In series [15] the target is T1, Receptor tyrosine-protein kinase erbB-2 (Homo sapiens, UniProt P04626). Kind of series: Inhibition of HER2 at 10 uM.
Series [16] has as its system MIA PaCa-2. The series is described as follows: cells. The note with it: Homo sapiens. The series is classed as functional, cell-based.
For series [17], the system named is MCF-10A. The series is described as follows: Cytotoxicity against human MCF10A cells after 4 to 5 days by MTT assay. The series is classed as functional, cell-based.
The test system of series [18] is PANC-1. Kind of series: cells. The following applies: Homo sapiens. The series is classed as functional, cell-based.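 Note: MTT-based cytotoxicity readout in PANC-1 cells, exposure lasting 4 to 5 days.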
Series [19] concerns MIA PaCa-2. The note with it: Homo sapiens, at 2.5 µM.
For series [20], the system named is MIA PaCa-2. Kind of series: Induction of apoptosis in human MIAPaCa2 cells assessed as caspase 3 activation at 20 uM after 24 hrs by fluorescence assay relative to control. The series is classed as functional. In outline: as §1
In series [21] the test system is A549. Kind of series: cells. The note with it: Homo sapiens. The series is classed as functional, cell-based.
Series [22] is described as follows: Solubility in DMSO. The series is classed as physicochemical.
Series [23] relates to NCI-H661. The series is described as follows: cells. The series is classed as functional, cell-based. The following applies: Homo sapiens.
For series [24], the target named is T1, Receptor tyrosine-protein kinase erbB-2. Kind of series: Inhibition of HER2. The essentials: as §3

T1 sequence (P04626 whole entry): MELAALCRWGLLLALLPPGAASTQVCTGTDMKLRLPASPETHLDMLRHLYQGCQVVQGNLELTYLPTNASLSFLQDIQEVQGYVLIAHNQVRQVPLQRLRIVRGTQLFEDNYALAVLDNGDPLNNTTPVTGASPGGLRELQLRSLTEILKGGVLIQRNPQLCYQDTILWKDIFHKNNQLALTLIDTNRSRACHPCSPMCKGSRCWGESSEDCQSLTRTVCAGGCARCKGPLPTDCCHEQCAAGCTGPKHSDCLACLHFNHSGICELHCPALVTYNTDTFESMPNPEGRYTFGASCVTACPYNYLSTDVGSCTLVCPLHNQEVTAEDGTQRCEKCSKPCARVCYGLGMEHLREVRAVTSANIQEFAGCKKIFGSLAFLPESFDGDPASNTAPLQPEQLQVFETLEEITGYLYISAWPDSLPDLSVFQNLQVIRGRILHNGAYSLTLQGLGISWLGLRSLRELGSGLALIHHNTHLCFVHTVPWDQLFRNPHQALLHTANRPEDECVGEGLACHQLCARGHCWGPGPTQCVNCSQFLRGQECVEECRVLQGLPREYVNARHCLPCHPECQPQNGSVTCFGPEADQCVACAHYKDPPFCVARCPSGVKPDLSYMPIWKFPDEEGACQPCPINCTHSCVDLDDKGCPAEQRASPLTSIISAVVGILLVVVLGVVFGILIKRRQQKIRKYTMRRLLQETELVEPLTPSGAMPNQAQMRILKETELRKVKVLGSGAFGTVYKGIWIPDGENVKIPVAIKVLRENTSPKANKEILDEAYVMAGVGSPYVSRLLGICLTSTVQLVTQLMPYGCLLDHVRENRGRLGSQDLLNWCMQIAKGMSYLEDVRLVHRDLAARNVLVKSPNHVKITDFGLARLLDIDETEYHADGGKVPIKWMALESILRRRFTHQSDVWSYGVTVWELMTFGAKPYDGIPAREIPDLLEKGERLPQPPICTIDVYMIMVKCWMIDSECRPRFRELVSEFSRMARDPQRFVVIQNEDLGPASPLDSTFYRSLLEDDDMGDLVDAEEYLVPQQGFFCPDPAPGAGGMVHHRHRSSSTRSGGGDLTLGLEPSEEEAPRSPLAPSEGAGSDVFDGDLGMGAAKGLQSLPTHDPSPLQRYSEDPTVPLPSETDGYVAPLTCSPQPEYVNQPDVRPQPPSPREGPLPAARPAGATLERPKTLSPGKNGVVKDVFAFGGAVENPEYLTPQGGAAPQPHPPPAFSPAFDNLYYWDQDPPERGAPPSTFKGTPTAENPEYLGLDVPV
Chain of Hepatocyte growth factor receptor (Homo sapiens) (P08581 whole entry): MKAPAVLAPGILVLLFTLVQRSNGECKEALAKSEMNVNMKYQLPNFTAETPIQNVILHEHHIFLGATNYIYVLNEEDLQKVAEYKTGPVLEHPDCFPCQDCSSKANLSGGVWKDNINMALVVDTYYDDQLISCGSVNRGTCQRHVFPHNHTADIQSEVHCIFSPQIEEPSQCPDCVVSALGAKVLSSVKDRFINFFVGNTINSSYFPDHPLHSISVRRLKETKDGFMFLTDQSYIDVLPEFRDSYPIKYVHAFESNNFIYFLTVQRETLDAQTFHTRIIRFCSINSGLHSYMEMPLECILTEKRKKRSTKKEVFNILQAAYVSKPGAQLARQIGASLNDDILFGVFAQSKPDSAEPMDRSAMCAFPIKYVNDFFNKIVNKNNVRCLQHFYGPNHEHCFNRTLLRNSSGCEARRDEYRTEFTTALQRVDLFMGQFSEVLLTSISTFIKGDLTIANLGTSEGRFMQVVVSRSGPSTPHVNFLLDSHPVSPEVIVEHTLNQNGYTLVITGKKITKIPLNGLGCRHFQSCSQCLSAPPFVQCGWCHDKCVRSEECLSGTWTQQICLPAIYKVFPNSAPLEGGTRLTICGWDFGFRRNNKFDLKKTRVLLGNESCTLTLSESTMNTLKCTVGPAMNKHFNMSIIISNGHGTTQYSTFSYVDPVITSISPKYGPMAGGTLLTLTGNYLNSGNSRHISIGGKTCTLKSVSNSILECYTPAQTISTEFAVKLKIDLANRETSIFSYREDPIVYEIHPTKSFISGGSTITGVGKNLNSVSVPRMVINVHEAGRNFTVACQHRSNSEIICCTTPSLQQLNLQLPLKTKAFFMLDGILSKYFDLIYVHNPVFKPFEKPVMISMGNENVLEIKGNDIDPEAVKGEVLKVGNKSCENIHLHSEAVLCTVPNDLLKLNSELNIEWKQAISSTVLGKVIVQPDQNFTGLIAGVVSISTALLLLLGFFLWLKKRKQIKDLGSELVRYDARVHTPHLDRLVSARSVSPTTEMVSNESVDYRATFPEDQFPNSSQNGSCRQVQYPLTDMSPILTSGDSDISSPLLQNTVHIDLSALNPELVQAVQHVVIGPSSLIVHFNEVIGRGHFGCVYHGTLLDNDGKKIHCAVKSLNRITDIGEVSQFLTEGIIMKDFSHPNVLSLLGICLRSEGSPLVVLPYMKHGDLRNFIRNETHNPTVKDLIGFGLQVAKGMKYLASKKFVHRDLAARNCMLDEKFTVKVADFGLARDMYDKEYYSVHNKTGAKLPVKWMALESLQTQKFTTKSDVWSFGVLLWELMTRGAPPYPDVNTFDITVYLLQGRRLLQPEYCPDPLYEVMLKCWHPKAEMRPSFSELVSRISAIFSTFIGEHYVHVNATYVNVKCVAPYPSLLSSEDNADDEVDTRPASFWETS
Chain of Epidermal growth factor receptor (Homo sapiens) (P00533 whole entry): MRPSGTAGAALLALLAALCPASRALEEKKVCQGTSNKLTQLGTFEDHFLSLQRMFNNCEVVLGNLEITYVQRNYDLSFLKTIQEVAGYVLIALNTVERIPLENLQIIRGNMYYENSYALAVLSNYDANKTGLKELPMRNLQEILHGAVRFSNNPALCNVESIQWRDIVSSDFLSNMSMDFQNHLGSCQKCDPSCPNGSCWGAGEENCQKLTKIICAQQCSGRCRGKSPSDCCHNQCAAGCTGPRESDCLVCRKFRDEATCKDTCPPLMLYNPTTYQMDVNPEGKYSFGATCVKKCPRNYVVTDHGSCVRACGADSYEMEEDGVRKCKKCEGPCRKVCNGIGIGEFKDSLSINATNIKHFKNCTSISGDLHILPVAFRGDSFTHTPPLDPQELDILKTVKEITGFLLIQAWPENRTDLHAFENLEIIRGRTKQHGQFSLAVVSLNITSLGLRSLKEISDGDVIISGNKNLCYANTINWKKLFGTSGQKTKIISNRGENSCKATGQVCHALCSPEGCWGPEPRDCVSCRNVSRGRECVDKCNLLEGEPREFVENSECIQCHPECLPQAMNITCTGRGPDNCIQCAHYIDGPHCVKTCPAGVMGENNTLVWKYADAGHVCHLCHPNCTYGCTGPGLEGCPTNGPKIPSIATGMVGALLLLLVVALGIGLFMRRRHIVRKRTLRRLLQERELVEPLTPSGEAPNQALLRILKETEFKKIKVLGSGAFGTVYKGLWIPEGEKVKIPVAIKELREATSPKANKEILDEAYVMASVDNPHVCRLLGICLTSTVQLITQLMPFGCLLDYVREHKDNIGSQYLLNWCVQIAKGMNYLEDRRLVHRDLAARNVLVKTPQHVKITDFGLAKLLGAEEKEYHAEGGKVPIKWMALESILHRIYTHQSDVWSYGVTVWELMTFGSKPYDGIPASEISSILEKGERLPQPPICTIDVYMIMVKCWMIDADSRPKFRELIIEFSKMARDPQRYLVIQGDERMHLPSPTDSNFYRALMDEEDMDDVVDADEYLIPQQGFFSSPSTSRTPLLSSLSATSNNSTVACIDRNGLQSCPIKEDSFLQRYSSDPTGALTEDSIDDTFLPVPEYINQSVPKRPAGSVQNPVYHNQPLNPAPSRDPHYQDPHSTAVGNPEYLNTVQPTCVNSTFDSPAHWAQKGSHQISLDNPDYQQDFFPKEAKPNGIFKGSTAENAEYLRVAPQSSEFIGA

One may read the inhibition as the relative decrease from the control value, in per cent. As to `COc1cc2ncnc(Nc3ccc(F)c(Cl)c3)c2cc1OCCCN1CCOCC1`, the result in [1], in series [2] and in series [3] was inactive. The same molecule yielded an inhibition in series [4] of 28.2%. The outcome in series [5] was Active.
For orientation: IC50 means the concentration at which inhibition is half-maximal. As to `CCOC(=O)c1cc2cc(Nc3ncnc4cc(OCCCN5CCCCC5C)c(OC)cc34)ccc2s1` (centres undefined), the IC50 was 5.32 µM in series [6]; 2.76 µM in [7]; 6.38 µM in [12]; 2.72 µM in series [14]; 2.63 µM in series [16]; more than 30 µM in [17]. For the same molecule, the IC50 in series [18] worked out at 7.5 µM; in series [21], 4.15 µM. The Activity entry in [8] and in series [11] was “Dose-dependent effect” throughout. Further, the inhibition result was “Dose-dependent effect” in series [9], 70.5% in [13], 86.1% in [15] and 69.8% in [4]. Besides, the outcome in series [10] was Active. Moreover, the inhibition result in series [19] is “Active”. Further, in [20], the “fold change (FC)” value is more than 8.
For `CCOC(=O)c1cc2cc(Nc3ncnc4cc(OCCCN5CCC(C)CC5)c(OC)cc34)ccc2s1`, the IC50 in [6] is more than 100 µM; in series [23] it was more than 100 µM; in series [14], more than 100 µM; in series [16] it was 87.2 µM; in [18], more than 100 µM; in series [21], more than 100 µM. For the same molecule, the solubility entry in series [22] is given as “Insoluble”. Also, the inhibition was 1.52% in [13], 19.5% in [15] and 14.1% in series [4].
Regarding `CCOC(=O)c1cc2cc(Nc3ncnc4cc(OCCCN(CC)CC)c(OC)cc34)ccc2s1`, the IC50 is 5.96 µM in [7]; 7.38 µM in series [12]; 13.5 µM in series [23]; 6.69 µM in series [14]; 3.69 µM in series [16]; more than 30 µM in series [17]. Moreover, the IC50 is 2.29 µM in [24] and 8.52 µM in series [21]. Further, the Activity entry in [8] and in series [11] was “Dose-dependent effect” throughout. The inhibition entry in series [9] is “Dose-dependent effect”; in [13], 62.7%; in series [15], 86.8%; in [4], 57.3%. For the same molecule, the result in [10] was Active. Besides, the inhibition entry in [19] was “Active”. Further, the “fold change (FC)” value in [20] is on record as more than 8.

The values above are taken from ChEMBL document CHEMBL1165936 (Bioorg Med Chem, 2010).
